According to paper PMC3983348 (Journal of Medicinal Chemistry, 2014):
Like-named read-outs stand apart in the source and are kept apart here.

How the values were obtained:
recombinant Top1 [1] = target: T1, recombinant Top1 (Homo sapiens, UniProt P11387); parameters: key to the marks not given beside the values; conditions: score based on the activity of 1 μM camptothecin; cited from earlier work
T1 sequence (P11387 1-765): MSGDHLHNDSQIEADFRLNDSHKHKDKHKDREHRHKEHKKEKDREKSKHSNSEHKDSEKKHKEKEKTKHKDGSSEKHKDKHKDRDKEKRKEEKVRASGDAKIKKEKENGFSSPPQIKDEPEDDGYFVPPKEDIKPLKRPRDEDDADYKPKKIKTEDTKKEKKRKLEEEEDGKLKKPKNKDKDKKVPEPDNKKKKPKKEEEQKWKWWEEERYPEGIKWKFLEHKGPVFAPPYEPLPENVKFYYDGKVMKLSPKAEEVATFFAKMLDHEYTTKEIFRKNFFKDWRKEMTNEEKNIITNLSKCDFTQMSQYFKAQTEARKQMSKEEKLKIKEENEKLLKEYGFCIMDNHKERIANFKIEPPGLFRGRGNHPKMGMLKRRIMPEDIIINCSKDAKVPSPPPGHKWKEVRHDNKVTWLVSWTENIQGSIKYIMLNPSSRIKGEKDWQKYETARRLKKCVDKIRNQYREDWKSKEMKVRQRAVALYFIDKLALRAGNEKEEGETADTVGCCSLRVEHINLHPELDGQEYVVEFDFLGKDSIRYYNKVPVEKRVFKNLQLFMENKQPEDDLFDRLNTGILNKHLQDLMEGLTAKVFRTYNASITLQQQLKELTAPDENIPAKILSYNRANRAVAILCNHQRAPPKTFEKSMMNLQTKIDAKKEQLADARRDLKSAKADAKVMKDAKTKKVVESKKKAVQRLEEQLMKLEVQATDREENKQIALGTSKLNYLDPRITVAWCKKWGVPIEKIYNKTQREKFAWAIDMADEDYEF

lung, HOP-62 [2] = conditions: read-out: cytotoxicity GI50, lung, HOP-62; five-dose assay; cited from earlier work
colon, HCT-116 [3] = conditions: read-out: cytotoxicity GI50, colon, HCT-116; five-dose assay; cited from earlier work
CNS, SF-539 = conditions: read-out: cytotoxicity GI50, CNS, SF-539; five-dose assay; cited from earlier work
melanoma, UACC-62 [4] = conditions: read-out: cytotoxicity GI50, melanoma, UACC-62; five-dose assay; cited from earlier work
ovarian, OVCAR-3 [5] = conditions: read-out: cytotoxicity GI50, ovarian, OVCAR-3; five-dose assay; cited from earlier work
renal, SN12C [6] = conditions: read-out: cytotoxicity GI50, renal, SN12C; five-dose assay; cited from earlier work
prostate, DU-145 [7] = conditions: read-out: cytotoxicity GI50, prostate, DU-145; five-dose assay; cited from earlier work
[8] = test system: panel of 60 different human cancer cell lines; conditions: mean graph midpoint, five-dose assay; cited from earlier work
lung, HOP-62 [9] = assay: NCI-60 five-dose assay, HOP-62; type: cell-based; conditions: Homo sapiens, HOP-62, read-out: cytotoxicity GI50, lung, HOP-62
Procedure, shortened: (§1)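 Run in the National Cancer Institute's NCI-60 human cancer cell panel. Test compounds were first screened in a one-dose assay at 10–5 M, reading growth percent relative to vehicle-treated control.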

colon, HCT-116 [10] = assay: NCI-60 five-dose assay, HCT-116; type: cell-based; conditions: Homo sapiens, HCT-116, read-out: cytotoxicity GI50, colon, HCT-116
Procedure, shortened: as §1

melanoma, UACC-62 [11] = assay: NCI-60 five-dose assay, UACC-62; type: cell-based; conditions: Homo sapiens, UACC-62, read-out: cytotoxicity GI50, melanoma, UACC-62
Procedure, shortened: as §1

ovarian, OVCAR-3 [12] = assay: NCI-60 five-dose assay, OVCAR-3; type: cell-based; conditions: Homo sapiens, OVCAR-3, read-out: cytotoxicity GI50, ovarian, OVCAR-3
Procedure, shortened: as §1

renal, SN12C [13] = assay: NCI-60 five-dose assay, SN12C; type: cell-based; conditions: Homo sapiens, read-out: cytotoxicity GI50, renal, SN12C
Procedure, shortened: as §1

prostate, DU-145 [14] = assay: NCI-60 five-dose assay, DU-145; type: cell-based; conditions: Homo sapiens, DU-145, read-out: cytotoxicity GI50, prostate, DU-145
Procedure, shortened: as §1

breast, MCF7 [15] = assay: NCI-60 five-dose assay, MCF7; type: cell-based; conditions: Homo sapiens, MCF7, read-out: cytotoxicity GI50, breast, MCF7
Procedure, shortened: as §1

recombinant Top1 [16] = target: T1, recombinant Top1; assay: Top1-mediated DNA cleavage assay; type: biochemical; conditions: compound-induced DNA cleavage, score based on the activity of 1 μM camptothecin
∼60 cancer cell lines = assay: NCI-60 one-dose assay; type: cell-based; conditions: Homo sapiens, read-out: mean growth, %, 10 μM compound, one-dose assay, relative to vehicle-treated control
Procedure, shortened: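 Single-dose screen at 10–5 M across the ~60 human cancer cell lines of the NCI-60 panel. Growth percent of treated cells was expressed relative to vehicle-treated controls and averaged over the panel.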

[17] = test system: panel of 60 different human cancer cell lines; assay: NCI-60 five-dose assay, mean graph midpoint; type: cell-based; conditions: mean graph midpoint of growth inhibition, five-dose assay 10^–8 to 10^–4 M
breast, MCF7 [18] = conditions: read-out: cytotoxicity GI50, breast, MCF7; five-dose assay; cited from earlier work

Row | Top1 cleavage (recombinant Top1 [16]) | Structure (SMILES) | Top1 cleavage (recombinant Top1 [1]) | GI50 (lung, HOP-62 [2]) [µM] | GI50 (colon, HCT-116 [3]) [µM] | GI50 (CNS, SF-539) [µM] | GI50 (melanoma, UACC-62 [4]) [µM] | GI50 (ovarian, OVCAR-3 [5]) [µM] | GI50 (renal, SN12C [6]) [µM] | GI50 (prostate, DU-145 [7]) [µM] | MGM [8] [µM] | GI50 (lung, HOP-62 [9]) [µM] | GI50 (colon, HCT-116 [10]) [µM] | GI50 (melanoma, UACC-62 [11]) [µM] | GI50 (ovarian, OVCAR-3 [12]) [µM] | GI50 (renal, SN12C [13]) [µM] | GI50 (prostate, DU-145 [14]) [µM] | GI50 (breast, MCF7 [15]) [µM] | activity at 10 µM (∼60 cancer cell lines) [%] | MGM [17] [µM] | GI50 (breast, MCF7 [18]) [µM]
1 | – | COc1cc2c3c(n(CCCn4ccnc4)c(=O)c2cc1OC)-c1cc2c(cc1C3=O)OCO2 [Compound 5, 6-(3-(1H-Imidazol-1-yl)propyl)-2,3-dimethoxy-5,6-dihydro-8,9-methylendioxy-5,12-dioxoindeno[1,2-c]isoquinoline] | ++++ | < 0.01 | < 0.01 | 0.037 | < 0.01 | 0.085 | < 0.01 | < 0.01 | 0.079 ± 0.023 | – | – | – | – | – | – | – | – | – | –
2 | – | CC[C@@]1(O)C(=O)OCc2c1cc1n(c2=O)Cc2cc3ccccc3nc2-1 [Compound 1, camptothecin, reference compound] | – | – | – | – | – | – | – | – | – | 0.01 | 0.03 | 0.01 | 0.22 | 0.02 | 0.01 | 0.01 | – | – | –
3 | ++++ | O=C1c2ccccc2-c2c1c1ccc([N+](=O)[O-])cc1c(=O)n2C[C@H](O)[C@@H](O)[C@@H](O)[C@H](O)CO [Compound 69, (2′S,3′R,4′S,5′R)-5,6-Dihydro-6-(2′,3′,4′,5′,6′-pentahydroxyhexyl)-3-nitro-5,11-dioxo-11H-indeno[1,2-c]isoquinoline] | – | – | – | – | – | – | – | – | – | – | 3.39 | – | – | – | – | – | 51.5 to 73.2 | 7.94 | –
4 | – | COc1cc2c3c(n(CCCN4CCOCC4)c(=O)c2cc1OC)-c1cc2c(cc1C3=O)OCO2 [Compound 4, 2,3-Dimethoxy-6-(3-morpholinopropyl)-5,6-dihydro-8,9-methylenedioxy-5,12-dioxoindeno[1,2-c]isoquinoline] | ++++ | 1.78 | 1.15 | 0.04 | 0.03 | 74.1 | 0.813 | 0.155 | 4.64 ± 1.25 | – | – | – | – | – | – | – | – | – | 0.37
